Screening results as filed in PubChem.
An excerpt weighted towards active compounds, which were near 2.3% of everything screened.
TRPC6 inhibitor = mouse TRPC6 channel inhibition; 1.1% of 310,000 active; Q61143; HEK293-TRPC6, membrane potential dye, ACh-evoked depolarization; active compounds read low; B-score at 10 µM;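 active = B-score under library mean minus 3 SD, initial fluorescence not abnormally high, positive integrated signal ratio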;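 also: B-score derived from integrated fluorescence ratio over the kinetic read; more negative B-score means stronger inhibition of depolarization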
Target sequence (Q61143 whole entry, looked up): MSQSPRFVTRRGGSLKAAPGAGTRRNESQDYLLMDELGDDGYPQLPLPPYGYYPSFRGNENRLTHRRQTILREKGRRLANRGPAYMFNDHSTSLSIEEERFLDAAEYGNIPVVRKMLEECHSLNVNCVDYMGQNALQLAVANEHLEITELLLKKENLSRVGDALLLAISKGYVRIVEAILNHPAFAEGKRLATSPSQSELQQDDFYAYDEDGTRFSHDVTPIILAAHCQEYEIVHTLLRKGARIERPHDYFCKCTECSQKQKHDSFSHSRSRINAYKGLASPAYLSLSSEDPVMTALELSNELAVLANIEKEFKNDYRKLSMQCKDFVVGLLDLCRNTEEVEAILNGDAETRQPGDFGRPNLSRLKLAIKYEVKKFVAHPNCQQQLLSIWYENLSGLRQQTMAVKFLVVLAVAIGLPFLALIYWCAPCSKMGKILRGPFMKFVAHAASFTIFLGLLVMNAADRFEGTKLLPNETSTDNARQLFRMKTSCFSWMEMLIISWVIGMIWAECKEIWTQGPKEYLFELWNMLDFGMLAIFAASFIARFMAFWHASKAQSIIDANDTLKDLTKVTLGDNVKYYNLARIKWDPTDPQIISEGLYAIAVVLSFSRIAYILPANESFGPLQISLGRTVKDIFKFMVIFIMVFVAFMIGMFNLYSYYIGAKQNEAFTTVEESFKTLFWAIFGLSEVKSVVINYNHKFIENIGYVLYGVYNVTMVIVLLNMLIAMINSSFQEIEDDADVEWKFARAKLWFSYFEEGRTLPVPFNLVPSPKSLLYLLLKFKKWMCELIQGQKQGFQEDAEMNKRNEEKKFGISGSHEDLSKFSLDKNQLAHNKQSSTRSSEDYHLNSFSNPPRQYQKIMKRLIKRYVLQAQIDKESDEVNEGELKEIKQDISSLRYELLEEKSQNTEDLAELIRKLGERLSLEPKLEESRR
TRPC4 block = blocks the mouse TRPC4 cation channel | 0.39% of 300,000 active | B-score at 10 µM | Q9QUQ5 | HEK293 TRPC4beta/mu-opioid, DAMGO-evoked Fluo4 calcium flux; active compounds read low;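 active = B-score over 3 SD under the library average, no early fluorescence shift, positive overall ratio signal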
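System: stable TRPC4beta/mu-opioid receptor HEK293 cells; Dosing: single-point compound dosing; Measured by: Fluo4 Ca2+ flux fluorescence; Read-out basis: per-well B score of integrated baseline-normalized Fluo4 ratio.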
TRPC6 act = mouse TRPC6 channel activation; B-score at 10 µM; 0.13% of 310,000 active; Q61143; HEK293-TRPC6 membrane potential dye fluorescence; active compounds read high;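 active = B-score of the integrated fluorescence ratio above library mean plus 3 SD, and starting fluorescence ratio within library mean plus 5 SD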;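 also: higher score means more depolarization so channel activation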
TRPC4 act = activators of mouse TRPC4 channel | Q9QUQ5 | HEK293 TRPC4beta/mu-opioid, Fluo4 calcium fluorescence; active compounds read high | B-score at 10 µM | 0.49% of 310,000 active | AID 2237;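 active = B-score above 5 SD of library B-scores, and initial fluorescence ratio not above library mean plus 5 SD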;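 also: positive B-score marks a calcium rise read as TRPC4 activation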
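Test system: HEK293 cells stably co-expressing mouse TRPC4beta and mu-opioid receptor | Schedule: Fluo4 dye loading 45 min at room temperature, 110 s recording | Measured by: Kinetic Fluo4 calcium fluorescence, 5 s baseline at 1 Hz | Evaluation: B score of integrated ratio | Controls: Buffer (low) and maximal DAMGO (high)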
TRPC4 PAM = TRPC4 (mouse) allosteric potentiation; HEK293 TRPC4beta/mu-opioid, DAMGO EC20, Fluo-4 Ca2+ flux; active compounds read high; B-score at 10 µM; 0.42% of 310,000 active; AID 2227;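 active = B-score of calcium response area above 5 SD of library B-scores, with initial fluorescence ratio within 5 SD of library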;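 also: B-score of integrated fluorescence ratio over time as area under calcium response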
* = called active by the depositor; i = inactive; . = not tested or not shown.

SMILES	TRPC6 inhibitor	TRPC4 block	TRPC6 act	TRPC4 act	TRPC4 PAM
COc1ccccc1NC(=O)Cn1c(CCC(=O)O)ccc1-c1ccccc1	i	i	i	i	i
O=C(NC(=S)N1CCOCC1)c1cc2ccccc2o1	i	i	i	i	i
Cn1c(=O)c2c(nc(CN3CCc4ccccc4C3)n2Cc2ccc(F)cc2)n(C)c1=O	i	i	i	i	23*
CCCn1c(=O)c2ccccc2n2c(SCCOc3ccccc3)nnc12	i	-7*	i	i	i
Cc1cccc2sc(NS(=O)(=O)c3ccccc3)nc12	i	i	i	i	i
Cc1ccc(NC(=O)COC(=O)C(NS(=O)(=O)c2ccc(Cl)cc2)C(C)O)cc1 (stereo not given)	i	i	i	i	i
COCCn1c(=N)c(C(=O)NCCc2ccc(OC)cc2)cc2c(=O)n3cccc(C)c3nc21	i	i	i	i	i
O=C(NCCCN1CCCC1=O)c1ccc(CNS(=O)(=O)c2ccc(F)cc2)cc1	i	i	i	i	37*
Cc1ccc(SC[C@H](Cc2ccccc2)N2CCN(C)CCC2=O)cc1	i	.	i	81*	i
CCOc1ccc(OCc2ccc(C(=O)N3CCCCC3)o2)cc1	i	i	i	i	10*
CCCOc1ccc(CSC(=N)N)cc1C(=O)OC	i	i	i	185*	i
O=C(Nc1ccc([N+](=O)[O-])cn1)C1CCCCC1	i	i	i	i	22*
COc1ccccc1CN1CC(=O)N2CSC[C@H]2C1=O	i	i	i	i	i
C#Cc1cccc(C(=O)NC2CCCN(C3Cc4ccccc4C3)C2)c1 (stereo not given)	i	i	i	188*	i
Cc1cc(Cl)c(OCCCCNC(C)(C)C)c(Br)c1	i	i	12*	i	i
Cc1[nH]n(-c2ccc([N+](=O)[O-])cc2)c(=O)c1/C=N/N1CCOCC1	i	i	i	i	i
COc1ccc(C(=O)c2no[n+]([O-])c2C(=O)c2ccc(OC)cc2)cc1	i	i	i	i	53*
Cc1ccc(C(C(=O)NC(C)(C)C)N(Cc2ccco2)C(=O)CCC(=O)Nc2ccccn2)cc1 (stereo not given)	i	i	i	i	i
Cc1ccc([N+](=O)[O-])cc1S(=O)(=O)NCCc1c(C)[nH]c2c(C)cccc12	i	i	i	i	i
CCOC(=O)c1ccc2nc(C)cc(Nc3cccc(C(=O)O)c3)c2c1	i	i	i	i	i
CCOc1c(Cl)cc(CNCC(O)c2ccccc2)cc1OC (stereo not given)	i	-6*	i	i	i
COc1ccc(C)cc1NC(=O)CSc1nnc2ccc(-c3ccncc3)nn12	i	i	i	i	i
Cc1cccc(OCCCCCn2ccnc2)c1C	i	i	i	69*	i
COc1cc(OC)cc(C(=O)Nc2cccc(NC(=O)c3ccccc3)c2)c1	i	i	i	i	i
CCCCCN1C2=NCCN2c2ccccc21	i	-6*	i	i	i
SMILES	TRPC6 inhibitor	TRPC4 block	TRPC6 act	TRPC4 act	TRPC4 PAM
Cc1cc(NC(=O)CSCC(=O)OC(C)C(=O)c2cc(C)c(C)cc2C)no1 (stereo not given)	i	-6*	i	i	i
Cc1c(C(=O)NCC(c2ccco2)N(C)C)oc2c(Cl)cccc12 (stereo not given)	i	-8*	i	i	i
Cc1cccc(/C=N\N=C\c2cccc(C)c2)c1	i	i	i	i	i
Cc1cc(C)nc(/N=C(\N)Nc2ccc(OCc3ccccc3)cc2)n1	i	i	i	61*	i
OC(CC#CCN1CCCCC1)(c1ccccc1)c1ccccc1	i	i	i	i	i
CCOc1ccccc1-n1c(SCC(=O)Nc2nccs2)nnc1-c1ccoc1C	i	-6*	i	i	i
CN1CCN(Cc2cn[nH]c2-c2ccc(F)cc2F)[C@@H](c2ccccc2)C1	i	-5*	i	i	i
N#C/C(=C\c1ccc(O)cc1)c1nc2ccccc2o1	i	i	i	i	i
CCn1ccc2cc(OC)ccc2c1=S	i	i	i	i	i
CCc1cc(C(=O)NCCN(C)C)cs1	i	i	i	78*	i
CCOC(=O)C1(Cc2ccccc2)CCN(Cc2ccc(C)s2)CC1	i	-8*	i	i	i
CN(C)c1ccc(CC(=O)c2nc3ccccc3s2)cc1	i	i	i	i	i
COc1ccc(/C=C2\CCCC3C2=NN(C(=O)CSc2n[nH]c(N)n2)C3c2ccc(OC)cc2)cc1 (stereo not given)	i	i	i	i	12*
CC(C)Cn1c(N2CCN(CC(=O)Nc3ccc(Cl)cc3)CC2)nc2ccccc21	i	i	i	i	i
N#Cc1cccc2c1-c1ccccc1/C2=N/NC(N)=S	i	i	i	i	i
CC(=O)c1cn(S(=O)(=O)c2ccccc2)c2ccccc12	i	i	i	i	i
O=C1CCN(CCc2ccccc2)CCN1[C@H](COc1ccccc1)Cc1ccccc1	i	.	i	67*	i
CCOc1ccccc1NC(=O)c1ccc2c(c1)C(=O)N(CC)C2=O	i	i	i	i	i
COC(=O)c1ccccc1NC(=O)CCC(=O)N1CC(C)Oc2ccc(C)cc21 (stereo not given)	i	-8*	i	i	i
CNc1nc(-c2ccc3c(c2)CCN3C(=O)CC(C)(C)C)c(C)s1	i	i	i	i	i
CCN1/C(=C/c2ccc3cccc(C)c3[n+]2CC)Sc2ccccc21	i	-6*	i	335*	15*
NC(N)=NS(=O)(=O)c1ccc(NC(=S)NC(=O)Cc2ccc(Cl)cc2)cc1	i	i	i	i	i
Clc1cc(CSc2ccccc2)nc(-c2ccccc2)n1	i	i	i	i	i
CN1CCN(NC(=O)CN(C)S(=O)(=O)c2cc(Cl)ccc2Cl)CC1	i	i	i	84*	i
FC(F)(F)c1ccc(-c2noc(CN3CCCN(C4CCCCC4)CC3)n2)cc1	i	i	i	i	i
Cc1cc(C(C)(C)C)c(O)c(C)c1CC1=NCCN1	i	i	i	i	17*
N/C(=N\OC(=O)C1CCCCC1)c1ccccn1	i	i	i	i	i
CCc1ccc(OCC(=O)Nc2ccc(N3CCN(S(C)(=O)=O)CC3)cc2)cc1	i	i	i	i	i
